How the values were obtained:
[1] = system: Homo sapiens; assay: Drug level in human plasma treated with [14C]lixivaptan at 100 mg, po administered as single dose measured after 8 hrs by liquid scintillation counting; assay type: ADME, organism-based; parameters: dosed compound name [14C]lixivaptan; conditions: in vivo
Procedure, shortened: (§1)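 Healthy male volunteers fasted ≥10 h, given single oral 100 mg (200 µCi) [14C]drug as two 50-mg capsules with 250 ml water. Plasma (from ~50 ml blood) at 0.5, 2, 4, 8, 12, 24, 36 h, profiled per subject. Acetonitrile extraction, C18 radio-HPLC with 0.2% formic acid acetonitrile/water gradient, on-line radioactivity detection as % plasma radioactivity; ng-equiv/ml from % × total radioactivity.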

[2] = system: Homo sapiens; assay: Drug level in human plasma treated with [14C]lixivaptan at 100 mg, po administered as single dose measured after 0.5 hrs by liquid scintillation counting; assay type: ADME, organism-based; parameters: dosed compound name [14C]lixivaptan; conditions: in vivo; procedure, shortened: as §1
[3] = system: Homo sapiens; assay: Drug level in human plasma treated with [14C]lixivaptan at 100 mg, po administered as single dose measured after 2 hrs by liquid scintillation counting; assay type: ADME, organism-based; parameters: dosed compound name [14C]lixivaptan; conditions: in vivo; procedure, shortened: as §1
[4] = Retention time of the compound by HPLC analysis; assay type: physicochemical; parameters: dosed compound name [14C]lixivaptan
[5] = system: Homo sapiens; assay: Drug level in human plasma treated with [14C]lixivaptan at 100 mg, po administered as single dose measured after 12 hrs by liquid scintillation counting; assay type: ADME, organism-based; parameters: dosed compound name [14C]lixivaptan; conditions: in vivo; procedure, shortened: as §1
[6] = system: Homo sapiens; assay: Drug level in human plasma treated with [14C]lixivaptan at 100 mg, po administered as single dose measured after 36 hrs by liquid scintillation counting; assay type: ADME, organism-based; parameters: dosed compound name [14C]lixivaptan; conditions: in vivo; procedure, shortened: as §1
[7] = system: Homo sapiens; assay: Drug level in human plasma treated with [14C]lixivaptan at 100 mg, po administered as single dose measured after 4 hrs by liquid scintillation counting; assay type: ADME, organism-based; parameters: dosed compound name [14C]lixivaptan; conditions: in vivo; procedure, shortened: as §1
[8] = system: Homo sapiens; assay: Drug level in human plasma treated with [14C]lixivaptan at 100 mg, po administered as single dose measured after 24 hrs by liquid scintillation counting; assay type: ADME, organism-based; parameters: dosed compound name [14C]lixivaptan; conditions: in vivo; procedure, shortened: as §1
[9] = system: Homo sapiens; assay: AUC (0 to 24 hrs) in human treated with [14C]lixivaptan at 100 mg, po administered as single dose; assay type: ADME, organism-based, Plasma; parameters: time < 24 hr, dose 100 mg, route oral, dosed compound name [14C]lixivaptan; conditions: in vivo
Procedure, shortened: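 Healthy young men fasted 10 h and took one oral dose of [14C]lixivaptan, 100 mg (200 µCi) as two capsules with water, eating 4 h later. Plasma from each subject at 0.5, 2, 4, 8, 12, 24 and 36 h was acetonitrile-extracted and profiled by C18 radio-HPLC (formic acid/acetonitrile gradient) with flow detection. Component concentrations were % of radioactivity × total plasma radioactivity, giving AUC0-24 in ng-equiv.h/ml.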

[10] = system: Rattus norvegicus; assay: Toxicity in male Sprague-Dawley rat treated with [14C]lixivaptan at 10 mg/kg, po administered as single dose via gavage; assay type: organism-based; parameters: dose 10 mg/kg, dosed compound name [14C]lixivaptan, route oral; conditions: in vivo
[11] = system: Canis familiaris; assay: Toxicity in beagle dog treated with [14C]lixivaptan at 10 mg/kg, po administered as single dose via gavage; assay type: organism-based, Canis lupus familiaris; parameters: dose 10 mg/kg, dosed compound name [14C]lixivaptan, route oral; conditions: in vivo
[12] = system: Rattus norvegicus; assay: Toxicity in female Sprague-Dawley rat treated with [14C]lixivaptan at 10 mg/kg, po administered as single dose via gavage; assay type: organism-based; parameters: dose 10 mg/kg, dosed compound name [14C]lixivaptan, route oral; conditions: in vivo
[13] = system: Homo sapiens; assay: AUC at steady state in human treated with [14C]lixivaptan at 100 mg, po qd for 7 days by LC/MS/MS analysis; assay type: ADME, organism-based, Plasma; parameters: dosed compound name Lixivaptan; conditions: in vivo, 168 h
Procedure, shortened: (§2)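 Phase 1 human study with lixivaptan 100 mg orally once daily and blood taken on the final day. Parent and two abundant metabolites were quantified in plasma with a validated LC-MS/MS assay.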

[14] = system: Homo sapiens; assay: AUC in human treated with [14C]lixivaptan at 100 mg, po qd for 7 days; assay type: ADME, organism-based, Plasma; parameters: dosed compound name [14C]lixivaptan; conditions: in vivo, 168 h
[15] = system: Homo sapiens; assay: Cmax in human treated with [14C]lixivaptan at 100 mg, po qd for 7 days; assay type: ADME, organism-based; parameters: dose 100 mg, route oral, dosed compound name [14C]lixivaptan; conditions: in vivo, 168 h
[16] = system: Homo sapiens; assay: Drug concentration at steady state in human treated with [14C]lixivaptan at 100 mg, po qd for 7 days by LC/MS/MS analysis; assay type: ADME, organism-based; parameters: dosed compound name Lixivaptan; conditions: in vivo, 168 h; procedure, shortened: as §2
[17] = system: Canis familiaris; assay: Drug level in beagle dog plasma treated with [14C]lixivaptan at 10 mg/kg, po administered as single dose measured after 8 hrs by liquid scintillation counting; assay type: ADME, organism-based, Canis lupus familiaris; parameters: dose 10 mg/kg, dosed compound name [14C]lixivaptan, route oral; conditions: in vivo
Procedure, shortened: (§3)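 Four male beagles fasted 18 h were gavaged once with [14C]lixivaptan at 10 mg/kg (2 ml/kg). The 5.0 mg/ml suspension was in deionized water with pluronic F68 (1.04 µCi/mg). Jugular K2EDTA plasma was taken at 2, 8 and 24 h and extracted twice with 2 volumes of acetonitrile. Profiling used C18 radio-HPLC (ammonium formate/acetonitrile gradient) with on-line flow scintillation detection. Each peak is reported as percent of plasma radioactivity.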

[18] = system: Rattus norvegicus; assay: Drug level in female Sprague-Dawley rat plasma treated with [14C]lixivaptan at 10 mg/kg, po administered as single dose via gavage measured after 8 hrs by liquid scintillation counting; assay type: ADME, organism-based; parameters: dose 10 mg/kg, dosed compound name [14C]lixivaptan, route oral; conditions: in vivo
Procedure, shortened: (§4)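 Single oral gavage of [14C]drug (10 mg/kg, 10 ml/kg) as suspension in deionized water with pluronic F68, ~29.8 µCi/mg; SD rats fasted 18 h, fed 4 h post-dose. Blood by cardiac puncture under isoflurane, 3 rats/time/gender, into K2EDTA at 1, 8, 24 h; plasma extracted twice with 2 vol acetonitrile, radio-HPLC on C18 with flow radioactivity detection, expressed as % plasma radioactivity.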

[19] = system: Rattus norvegicus; assay: Drug level in male Sprague-Dawley rat plasma treated with [14C]lixivaptan at 10 mg/kg, po administered as single dose via gavage measured after 1 hr by liquid scintillation counting; assay type: ADME, organism-based; parameters: dose 10 mg/kg, dosed compound name [14C]lixivaptan, route oral; conditions: in vivo; procedure, shortened: as §4
[20] = system: Rattus norvegicus; assay: Drug level in female Sprague-Dawley rat plasma treated with [14C]lixivaptan at 10 mg/kg, po administered as single dose via gavage measured after 1 hr by liquid scintillation counting; assay type: ADME, organism-based; parameters: dose 10 mg/kg, dosed compound name [14C]lixivaptan, route oral; conditions: in vivo
Procedure, shortened: (§5)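 Sprague-Dawley rats (9/gender) were fasted 18 h and gavaged once with [14C]lixivaptan at 10 mg/kg (10 ml/kg), about 29.8 µCi/mg, suspended in deionized water with pluronic F68. Plasma came by cardiac puncture under isoflurane at 1, 8 and 24 h (3/gender/time) and was extracted twice with 2 volumes of acetonitrile. C18 radio-HPLC with a flow scintillation detector gave percent of plasma radioactivity per peak.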

[21] = system: Canis familiaris; assay: Drug level in beagle dog plasma treated with [14C]lixivaptan at 10 mg/kg, po administered as single dose measured after 24 hrs by liquid scintillation counting; assay type: ADME, organism-based, Canis lupus familiaris; parameters: dose 10 mg/kg, dosed compound name [14C]lixivaptan, route oral; conditions: in vivo; procedure, shortened: as §3
[22] = system: Rattus norvegicus; assay: Drug level in female Sprague-Dawley rat plasma treated with [14C]lixivaptan at 10 mg/kg, po administered as single dose via gavage measured after 24 hrs by liquid scintillation counting; assay type: ADME, organism-based; parameters: dose 10 mg/kg, dosed compound name [14C]lixivaptan, route oral; conditions: in vivo; procedure, shortened: as §5
[23] = system: Canis familiaris; assay: Drug level in beagle dog plasma treated with [14C]lixivaptan at 10 mg/kg, po administered as single dose measured after 2 hrs by liquid scintillation counting; assay type: ADME, organism-based, Canis lupus familiaris; parameters: dose 10 mg/kg, dosed compound name [14C]lixivaptan, route oral; conditions: in vivo; procedure, shortened: as §3
[24] = system: Rattus norvegicus; assay: Drug level in male Sprague-Dawley rat plasma treated with [14C]lixivaptan at 10 mg/kg, po administered as single dose via gavage measured after 24 hrs by liquid scintillation counting; assay type: ADME, organism-based; parameters: dose 10 mg/kg, dosed compound name [14C]lixivaptan, route oral; conditions: in vivo; procedure, shortened: as §4
[25] = system: Rattus norvegicus; assay: AUC (0 to 24 hrs) in male Sprague-Dawley rat treated with [14C]lixivaptan at 10 mg/kg, po administered as single dose via gavage; assay type: ADME, organism-based, Plasma; parameters: time < 24 hr, dose 10 mg/kg, dosed compound name [14C]lixivaptan, route oral; conditions: in vivo; procedure, shortened: as §5
[26] = system: Rattus norvegicus; assay: AUC (0 to 24 hrs) in female Sprague-Dawley rat treated with [14C]lixivaptan at 10 mg/kg, po administered as single dose via gavage; assay type: ADME, organism-based, Plasma; parameters: time < 24 hr, dose 10 mg/kg, dosed compound name [14C]lixivaptan, route oral; conditions: in vivo; procedure, shortened: as §5
[27] = system: Rattus norvegicus; assay: Drug level in male Sprague-Dawley rat plasma treated with [14C]lixivaptan at 10 mg/kg, po administered as single dose via gavage measured after 8 hrs by liquid scintillation counting; assay type: ADME, organism-based; parameters: dose 10 mg/kg, dosed compound name [14C]lixivaptan, route oral; conditions: in vivo; procedure, shortened: as §4
[28] = system: Canis familiaris; assay: AUC (0 to 24 hrs) in beagle dog treated with [14C]lixivaptan at 10 mg/kg, po administered as single dose; assay type: ADME, organism-based, Canis lupus familiaris, Plasma; parameters: time < 24 hr, dose 10 mg/kg, dosed compound name [14C]lixivaptan, route oral; conditions: in vivo

Compound recovery [1] [%] | Compound recovery [2] [%] | Compound recovery [3] [%] | Retention_time [4] [min] | Compound recovery [5] [%] | Compound recovery [6] [%] | Compound recovery [7] [%] | Compound recovery [8] [%] | AUC [9] [ng.Eq.hr/ml] | AUCss [13] [ng·h/mL] | AUC [14] [ng·h/mL] | Cmax [15] [ng/mL] | Css [16] [ng/mL] | Compound recovery [17] [%] | Compound recovery [18] [%] | Compound recovery [19] [%] | Compound recovery [20] [%] | SMILES | Activity [10] | Activity [11] | Activity [12] | other results
2.4 | 0.6 | 1.5 | 20.2 | 2.1 |  | 2.5 | 2.1 | 268 |  |  |  |  |  |  |  |  | Cc1ccc(F)cc1C(=O)Nc1ccc(C(=O)N2C=C3CCC(=O)N3Cc3ccccc32)c(Cl)c1 |  |  |  | 
 |  |  |  |  |  |  |  |  |  |  |  |  | 11.1 | 25.2 | 5.4 | 36.2 | Cc1ccc(F)cc1C(=O)Nc1ccc(C(=O)N2CC3C=CC(=O)N3Cc3ccccc32)c(Cl)c1 (stereo not given) | Non-toxic | Non-toxic | Non-toxic | Compound recovery [21]: 3.9%; Compound recovery [22]: 2.6%; Compound recovery [23]: 19.4%

Continued, compound first:

SMILES | Compound recovery [1] [%] | Compound recovery [2] [%] | Compound recovery [3] [%] | Retention_time [4] [min] | Compound recovery [5] [%] | Compound recovery [6] [%] | Compound recovery [7] [%] | Compound recovery [8] [%] | AUC [9] [ng.Eq.hr/ml] | AUCss [13] [ng·h/mL] | AUC [14] [ng·h/mL] | Cmax [15] [ng/mL] | Css [16] [ng/mL] | Compound recovery [17] [%] | Compound recovery [18] [%] | Compound recovery [19] [%] | Compound recovery [20] [%] | Activity [10] | Activity [11] | Activity [12] | other results
Cc1ccc(F)cc1C(=O)Nc1ccc(C(=O)N2Cc3cccn3C(O)c3ccccc32)c(Cl)c1 (stereo not given) | 2.1 | 2.7 | 2.2 | 25.2 | 1.6 | 3.8 | 2.4 | 4.2 |  |  |  |  |  |  |  |  |  |  |  |  | 
Cc1ccc(F)cc1C(=O)Nc1ccc(C(=O)Nc2ccccc2Cn2cccc2C(=O)O)c(Cl)c1 | 12.2 | 4.1 | 16.5 | 23.3 | 11.2 | 7.6 | 16.8 | 11 | 2680 | 3040 | 2680 | 290 | 454 |  |  |  |  | Non-toxic | Non-toxic | Non-toxic | 
Cc1ccc(F)cc1C(=O)Nc1ccc(C(=O)Nc2ccccc2C(=O)O)c(Cl)c1 | 28.4 | 1.5 | 12.6 | 24.5 | 30.1 | 35.2 | 19.6 | 38.8 | 5180 | 6610 | 5180 | 278 | 658 | 29.7 | 42.4 | 58.5 | 9 | Non-toxic | Non-toxic | Non-toxic | Compound recovery [24]: 67.8%; AUC [25]: 32100 ng.Eq.hr/ml; Compound recovery [21]: 38.7%; Compound recovery [22]: 97.4%; AUC [26]: 11100 ng.Eq.hr/ml; Compound recovery [27]: 73.9%; Compound recovery [23]: 15.3%; AUC [28]: 22400 ng.Eq.hr/ml

From ChEMBL document CHEMBL3525987, “Assessment of exposure of metabolites in preclinical species and humans at steady state from the single-dose radiolabeled absorption, distribution, metabolism, and excretion studies: a case study” (Drug Metab Dispos, 2012)
